# Data from article PMC10824272 (Biomedicine & pharmacotherapy = Biomedecine & …, 2023).
# Where “and” joins values, the source holds several entries; their conditions need not be identical. Identical values can stand only once.
# Legend:
# mouse claudin-4 = target: T1, mouse claudin-4 (Mus musculus, UniProt O35054); experiment: Microscale thermophoresis; assay type: binding; details: 25 °C, duplicate acquisitions
# T1 sequence (O35054 1-210): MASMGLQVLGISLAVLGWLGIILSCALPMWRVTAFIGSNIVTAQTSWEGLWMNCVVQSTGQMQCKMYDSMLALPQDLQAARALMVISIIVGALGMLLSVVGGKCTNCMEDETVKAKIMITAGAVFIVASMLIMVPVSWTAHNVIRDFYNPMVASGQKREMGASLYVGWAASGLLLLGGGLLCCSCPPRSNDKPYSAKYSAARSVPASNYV
# Outline: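 Microscale thermophoresis at 25 °C with 1 μM Cy3-labeled, detergent-purified claudin (human claudin-19, mouse claudin-4 or trypsinized human claudin-1) in HEPES pH 7.4/100 mM NaCl buffer. Test compound dissolved in DMSO and titrated from 135 μM to 4.1 nM. Affinity derived from duplicate acquisitions.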
# [1] = system: SW480^cld1, SW620 and HCT116 cells; experiment: Screening of I-6 analogs by anoikis; assay type: cell-based, human; details: Suppl Fig3
# Outline: (§1)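 Anoikis induced by plating cells on poly-HEMA-coated culture plates. Apoptosis quantified with a cell death detection ELISA. Parental lines were cultured in RPMI with 10% FBS. Claudin-1-overexpressing SW480 and claudin-1-knockdown SW620 derivatives were used.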
# SW620 cells = experiment: Anoikis-induced apoptosis assay; assay type: cell-based; details: claudin-1 overexpressed SW620
# HCT116 cells = experiment: Anoikis-induced apoptosis assay; assay type: cell-based, human; details: claudin-1 deficient HCT116
# [2] = target: T2, claudin-1/Src association (Homo sapiens, UniProt O95832); experiment: Claudin-1 immunoprecipitation / Src immunoblot in SW620 cells; assay type: cell-based; details: 12.5μM and 25μM
# T2 sequence (O95832 1-211): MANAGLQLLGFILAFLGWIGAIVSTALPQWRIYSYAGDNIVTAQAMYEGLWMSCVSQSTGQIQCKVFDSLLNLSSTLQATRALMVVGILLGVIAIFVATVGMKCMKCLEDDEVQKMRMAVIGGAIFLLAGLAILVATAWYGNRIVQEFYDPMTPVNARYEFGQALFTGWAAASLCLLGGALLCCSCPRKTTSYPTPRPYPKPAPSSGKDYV
# [3] = Plasma pharmacokinetics in mice; assay type: in vivo; details: for AUC(0-t) / CL/F / Cmax / Tmax / Vd/F / half-life / AUC(0-inf): both, mouse, plasma, 5 mg/kg; for AUC(0-inf): AUC0−∞, mice
# Outline: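 I-6 given as a single 1 mg/kg intravenous dose to C57BL6 mice (n=5), with serial blood sampling. PDS-0330 given at 5 mg/kg by oral gavage or IP, with ~100 μl blood drawn from the maxillary vein at 5, 15, 30 min and 1, 2, 4, 6, 8, 24 h. Plasma levels in ng/ml; non-compartmental parameters.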
# normal IEC-6 cells = experiment: Cell viability; assay type: cell-based; details: 72 hours
# Outline: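 Cells maintained in RPMI plus 10% FBS. Viability read with PrestoBlue reagent per kit protocol after 72 h exposure to test compound.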
# [4] = Drug toxicity in xenograft mice; assay type: in vivo
# Outline: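 Body weight recorded during treatment. BUN determined colorimetrically in plasma and kidney tissue lysate by kit protocol. Mice sacrificed at day 25; AST activity measured in plasma and liver homogenate, followed up to 60 min at regular intervals. n=5 mice/group, means ± SEM.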
# SW480^cld1 cells [5] = experiment: Transwell matrigel invasion assay; assay type: cell-based, human; details: PDS-0330 25μM; P < 0.0001 vs control and 20A
# SW480^cld1 cells [6] = experiment: Anoikis-induced apoptosis assay; assay type: cell-based; details: claudin-1 overexpressed SW480^cld1
# Outline: as §1
compound,measurement,setting,value
"O=C(NC(=S)Nc1ccc(-c2nc3ccccc3o2)cc1)c1ccc2ccccc2c1 [PDS-0330, N-((4-(benzo[d]oxazol-2-yl)phenyl)carbamothioyl)-2-naphthamide]",Kd,mouse claudin-4,92.1 µM and ≥ 100 µM
same,potency in inducing cell death among I-6 analogs,[1],most potent
same,resistance to anoikis,SW620 cells,dramatically reduced the resistance to anoikis
same,resistance to anoikis,HCT116 cells,not affecting
same,association of Src with claudin-1,[2],significantly interferes
same,mouse behavior or weight,"[3]; 24 hours after a single PO and IP injection (5 mg/kg), data not shown",no change
same,AUC(0-t),[3]; ip,422 ng·h/mL
same,CL/F,[3]; ip,245 mL/min/kg
same,Cmax,[3]; ip,59.3 ng/mL
same,Tmax,[3]; ip,2.8 h
same,Vd/F,[3]; ip,126 L/kg
same,half-life,[3]; ip,5.5 h
same,AUC(0-inf),"[3]; ip, PDS-0330 IP 5mg/kg",442 ng·h/mL
same,AUC(0-t),[3]; po,53.4 ng·h/mL
same,CL/F,[3]; po,1190 mL/min/kg
same,Cmax,[3]; po,30.8 ng/mL
same,Tmax,[3]; po,0.4 h
same,Vd/F,[3]; po,1100 L/kg
same,half-life,[3]; po,14.5 h
same,AUC(0-inf),"[3]; po, PDS-0330 PO 5mg/kg",86 ng·h/mL
same,effect on cell growth/survival,normal IEC-6 cells,no effect
same,body weight among groups at the end of treatment,"[4]; PDS-0330 5mg/Kg and 10mg/Kg, SW620 and SW480^cld1 implanted mice",no statistically significant differences
same,urea nitrogen (BUN) level,[4]; kidney tissue and plasma of treated mice,not affected
same,aspartate transaminase (AST) levels,"[4]; plasma and liver homogenate, day 25",not affected
same,cell invasion,SW480^cld1 cells [5],significantly inhibited
same,resistance to anoikis,SW480^cld1 cells [6],dramatically reduced the resistance to anoikis
